In brackets after ≈: the same amount, converted by molar mass.
Legend:
Klebsiella pneumoniae [1] = assay: Antibacterial activity against Klebsiella pneumoniae after 24 hrs by broth dilution technique; assay type: functional
How it was run: (§1)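 MIC by broth dilution in nutrient broth with logarithmic serial twofold dilutions of compound. Inoculum approx. 5×10^5 c.f.u actively dividing bacteria. Incubated 24 h at 37 °C, growth monitored visually and spectrophotometrically. MIC taken as the lowest concentration (highest dilution) arresting growth. Ciprofloxacin reference.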

Klebsiella pneumoniae [2] = assay: Antibacterial activity against Klebsiella pneumoniae assessed as inhibition zone diameter after 24 hrs […]; assay type: functional
How it was run: (§2)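 Disc diffusion on nutrient agar. Inoculum 1-2 × 10^7 c.f.u/ml (0.5 McFarland) spread over the plate surface. Sterile 6.25 mm filter-paper discs soaked in a known concentration of compound. Solvent and growth controls included. Plates incubated inverted 24 h at 37 °C, then inhibition zone diameter measured in mm. Ciprofloxacin reference.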

Pseudomonas aeruginosa [3] = assay: Antibacterial activity against Pseudomonas aeruginosa ATCC 27853 after 24 hrs by broth dilution technique; assay type: functional; conditions: ATCC 27853, 24 h; how it was run: as §1
Aspergillus fumigatus [4] = assay: Antifungal activity against Aspergillus fumigatus after 48 hrs […]; assay type: functional
Candida albicans [5] = assay: Antifungal activity against Candida albicans after 48 hrs […]; assay type: functional
Streptococcus pyogenes [6] = assay: Antibacterial activity against Streptococcus pyogenes after 24 hrs by broth dilution technique; assay type: functional; how it was run: as §1
Staphylococcus aureus [7] = assay: Antibacterial activity against Staphylococcus aureus ATCC 25923 after 24 hrs by broth dilution technique; assay type: functional; conditions: ATCC 25923, 24 h; how it was run: as §1
Staphylococcus aureus [8] = assay: Antibacterial activity against Staphylococcus aureus ATCC 25923 assessed as inhibition zone diameter after 24 hrs […]; assay type: functional; how it was run: as §2
Pseudomonas aeruginosa [9] = assay: Antibacterial activity against Pseudomonas aeruginosa ATCC 27853 assessed as inhibition zone diameter after 24 hrs […]; assay type: functional; how it was run: as §2
Streptococcus pyogenes [10] = assay: Antibacterial activity against Streptococcus pyogenes assessed as inhibition zone diameter after 24 hrs by disc diffusion method
Escherichia coli = assay: Antibacterial activity against Escherichia coli ATCC 25922 after 24 hrs by broth dilution technique; assay type: functional; conditions: ATCC 25922, 24 h; how it was run: as §1
Aspergillus flavus [11] = assay: Antifungal activity against Aspergillus flavus after 48 hrs […]; assay type: functional
Talaromyces marneffei [12] = assay: Antifungal activity against Penicillium marneffei assessed as inhibition zone diameter […] by agar dilution method; assay type: functional
How it was run: (§3)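 Compounds in DMSO placed in punched wells on Sabouraud agar (peptone, glucose, agar, pH 5.7) lawned with saline spore suspension. Plates pre-dried 1 h at 37 °C. Controls in triplicate, incubation at 37 °C for 3-4 days, then inhibition zone diameter read in mm. Amphotericin B reference.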

[13] = test system: Trichophyton mentagrophytes; assay: Antifungal activity against Trichophyton mentagrophytes after 48 hrs […]; assay type: functional
Candida albicans [14] = assay: Antifungal activity against Candida albicans assessed as inhibition zone diameter […] by agar dilution method; assay type: functional; how it was run: as §3
[15] = test system: Trichophyton mentagrophytes; assay: Antifungal activity against Trichophyton mentagrophytes assessed as inhibition zone diameter […] by agar dilution method; assay type: functional; how it was run: as §3
Talaromyces marneffei [16] = assay: Antifungal activity against Penicillium marneffei after 48 hrs […]; assay type: functional
Aspergillus flavus [17] = assay: Antifungal activity against Aspergillus flavus assessed as inhibition zone diameter […] by agar dilution method; assay type: functional; how it was run: as §3
Aspergillus fumigatus [18] = assay: Antifungal activity against Aspergillus fumigatus assessed as inhibition zone diameter […] by agar dilution method; assay type: functional; how it was run: as §3

Structure (SMILES)	MIC (Klebsiella pneumoniae [1]) [µg/mL]	inhibition zone (IZ) (Klebsiella pneumoniae [2]) [mm]	MIC (Pseudomonas aeruginosa [3]) [µg/mL]	MIC (Aspergillus fumigatus [4]) [µg/mL]	MIC (Candida albicans [5]) [µg/mL]	MIC (Streptococcus pyogenes [6]) [µg/mL]	MIC (Staphylococcus aureus [7]) [µg/mL]	inhibition zone (IZ) (Staphylococcus aureus [8]) [mm]	inhibition zone (IZ) (Pseudomonas aeruginosa [9]) [mm]	inhibition zone (IZ) (Streptococcus pyogenes [10]) [mm]	MIC (Escherichia coli) [µg/mL]	MIC (Aspergillus flavus [11]) [µg/mL]	inhibition zone (IZ) (Talaromyces marneffei [12]) [mm]	MIC [13] [µg/mL]	inhibition zone (IZ) (Candida albicans [14]) [mm]	inhibition zone (IZ) [15] [mm]	MIC (Talaromyces marneffei [16]) [µg/mL]	inhibition zone (IZ) (Aspergillus flavus [17]) [mm]	inhibition zone (IZ) (Aspergillus fumigatus [18]) [mm]
Cc1cc(C)c(NC2=Nn3c(nnc3-c3cc(F)c(Cl)cc3Cl)SC2)c(C)c1	25 (≈ 57.3 µM)	8	25 (≈ 57.3 µM)	> 100	12.5 (≈ 28.6 µM)	12.5 (≈ 28.6 µM)	6.25 (≈ 14.3 µM)	23	16	15	12.5 (≈ 28.6 µM)	> 100	11	12.5 (≈ 28.6 µM)	13	14	12.5 (≈ 28.6 µM)		
Cc1ccc(NC2=Nn3c(nnc3-c3cc(F)c(Cl)cc3Cl)SC2)c(C)c1	12.5 (≈ 29.6 µM)	14	12.5 (≈ 29.6 µM)	25 (≈ 59.2 µM)	25 (≈ 59.2 µM)	12.5 (≈ 29.6 µM)	> 100		18	11	12.5 (≈ 29.6 µM)	12.5 (≈ 29.6 µM)		12.5 (≈ 29.6 µM)	8	12	> 100	15	9
COc1ccc(NC(=O)CSc2nnc(-c3cc(F)c(Cl)cc3Cl)n2N)cc1	6.25 (≈ 14.1 µM)	21	6.25 (≈ 14.1 µM)	> 100	> 100	6.25 (≈ 14.1 µM)	6.25 (≈ 14.1 µM)	24	32	23	6.25 (≈ 14.1 µM)	> 100		> 100			> 100		
CCOc1ccc(NC2=Nn3c(nnc3-c3cc(F)c(Cl)cc3Cl)SC2)cc1	12.5 (≈ 28.5 µM)	12	25 (≈ 57 µM)	12.5 (≈ 28.5 µM)	12.5 (≈ 28.5 µM)		6.25 (≈ 14.3 µM)	20	15		> 100	25 (≈ 57 µM)	17	> 100	12		12.5 (≈ 28.5 µM)	10	15

From ChEMBL document CHEMBL1149770, “Synthesis and antimicrobial studies of novel dichlorofluorophenyl containing aminotriazolothiadiazines” (2008)
